Tested on: U2OS
Assay: Multiplex assay against U2OS
Format: toxicity, cell-based
Conditions: human
Method in brief: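 Live cells carried four stains from seeding: Hoechst33342, BioTracker Green Microtubule Cytoskeleton Dye, MitoTracker Red and Annexin V Alexa Fluor 680. They were imaged on a CQ1 microscope at 37°C and 5% CO2 after compound addition. Using CellPathfinder machine-learning gating, cells were split into Hoechst high-intensity objects or normal cells, normal cells into healthy, pyknosed or fragmented nuclei, and pyknosed cells into mitotic or apoptotic; tubulin, mitochondrial-mass and membrane-permeability phenotypes are per cents of healthy-nucleus cells.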

[1] = 12 h, 1 µM, compound concentration 1 uM, replicate 1
[2] = 12 h, 1 µM, compound concentration 1 uM, replicate 2
[3] = 12 h, 10 µM, compound concentration 10 uM, replicate 1
[4] = 12 h, 10 µM, compound concentration 10 uM, replicate 2
[5] = 24 h, 1 µM, compound concentration 1 uM, replicate 1
[6] = 24 h, 1 µM, compound concentration 1 uM, replicate 2
[7] = 24 h, 10 µM, compound concentration 10 uM, replicate 1
[8] = 24 h, 10 µM, compound concentration 10 uM, replicate 2
[9] = 48 h, 1 µM, compound concentration 1 uM, replicate 1
[10] = 48 h, 1 µM, compound concentration 1 uM, replicate 2
[11] = 48 h, 10 µM, compound concentration 10 uM, replicate 1
[12] = 48 h, 10 µM, compound concentration 10 uM, replicate 2

C=CC(=O)Nc1cccc(C(=O)Nc2ccc(Nc3cc(-c4[nH]c(SC)nc4C)ccn3)cc2)c1
Population Apoptotic (%) [1]: 52% | Population Fragmented Nuclei (%) [1]: 9% | Population Healthy Nuclei (%) [1]: 78% | Population Hoechst High Intensity Objects (%) [1]: 8% | Population Membrane Permeable-Phenotype (%) [1]: 4% | Population Mitochondria Different-Phenotype (%) [1]: 8% | Population Mitotic Cells (%) [1]: 47% | Population Normal (%) [1]: 91% | Population Pyknosed Nuclei (%) [1]: 12% | Population Tubulin-Different-Phenotype (%) [1]: 11% | Total Cell Count [1]: 259 | Population Apoptotic (%) [2]: 0% | Population Fragmented Nuclei (%) [2]: 2% | Population Healthy Nuclei (%) [2]: 94% | Population Hoechst High Intensity Objects (%) [2]: 14% | Population Membrane Permeable-Phenotype (%) [2]: 0% | Population Mitochondria Different-Phenotype (%) [2]: 7% | Population Mitotic Cells (%) [2]: 100% | Population Normal (%) [2]: 85% | Population Pyknosed Nuclei (%) [2]: 2% | Population Tubulin-Different-Phenotype (%) [2]: 23% | Total Cell Count [2]: 112 | Population Fragmented Nuclei (%) [3]: 7% | Population Healthy Nuclei (%) [3]: 77% | Population Hoechst High Intensity Objects (%) [3]: 6% | Population Membrane Permeable-Phenotype (%) [3]: 3% | Population Mitochondria Different-Phenotype (%) [3]: 8% | Population Mitotic Cells (%) [3]: 59% | Population Normal (%) [3]: 93% | Population Pyknosed Nuclei (%) [3]: 14% | Population Tubulin-Different-Phenotype (%) [3]: 9% | Total Cell Count [3]: 171 | Population Apoptotic (%) [4]: 40% | Population Fragmented Nuclei (%) [4]: 6% | Population Healthy Nuclei (%) [4]: 83% | Population Hoechst High Intensity Objects (%) [4]: 18% | Population Membrane Permeable-Phenotype (%) [4]: 7% | Population Mitochondria Different-Phenotype (%) [4]: 12% | Population Mitotic Cells (%) [4]: 60% | Population Normal (%) [4]: 81% | Population Pyknosed Nuclei (%) [4]: 10% | Population Tubulin-Different-Phenotype (%) [4]: 12% | Total Cell Count [4]: 78 | Population Apoptotic (%) [5]: 40% | Population Fragmented Nuclei (%) [5]: 13% | Population Healthy Nuclei (%) [5]: 76% | Population Hoechst High Intensity Objects (%) [5]: 4% | Population Membrane Permeable-Phenotype (%) [5]: 5% | Population Mitochondria Different-Phenotype (%) [5]: 5% | Population Mitotic Cells (%) [5]: 60% | Population Normal (%) [5]: 95% | Population Pyknosed Nuclei (%) [5]: 10% | Population Tubulin-Different-Phenotype (%) [5]: 18% | Total Cell Count [5]: 278 | Population Apoptotic (%) [6]: 37% | Population Fragmented Nuclei (%) [6]: 3% | Population Healthy Nuclei (%) [6]: 87% | Population Membrane Permeable-Phenotype (%) [6]: 2% | Population Mitochondria Different-Phenotype (%) [6]: 10% | Population Mitotic Cells (%) [6]: 62% | Population Pyknosed Nuclei (%) [6]: 8% | Population Tubulin-Different-Phenotype (%) [6]: 25% | Total Cell Count [6]: 122 | Population Apoptotic (%) [7]: 52% | Population Fragmented Nuclei (%) [7]: 7% | Population Healthy Nuclei (%) [7]: 83% | Population Hoechst High Intensity Objects (%) [7]: 5% | Population Membrane Permeable-Phenotype (%) [7]: 5% | Population Mitochondria Different-Phenotype (%) [7]: 6% | Population Mitotic Cells (%) [7]: 47% | Population Normal (%) [7]: 94% | Population Pyknosed Nuclei (%) [7]: 8% | Population Tubulin-Different-Phenotype (%) [7]: 6% | Total Cell Count [7]: 208 | Population Apoptotic (%) [8]: 40% | Population Fragmented Nuclei (%) [8]: 5% | Population Healthy Nuclei (%) [8]: 85% | Population Hoechst High Intensity Objects (%) [8]: 11% | Population Membrane Permeable-Phenotype (%) [8]: 8% | Population Mitochondria Different-Phenotype (%) [8]: 14% | Population Mitotic Cells (%) [8]: 60% | Population Normal (%) [8]: 88% | Population Pyknosed Nuclei (%) [8]: 9% | Population Tubulin-Different-Phenotype (%) [8]: 12% | Total Cell Count [8]: 95 | Population Apoptotic (%) [9]: 37% | Population Fragmented Nuclei (%) [9]: 5% | Population Healthy Nuclei (%) [9]: 86% | Population Hoechst High Intensity Objects (%) [9]: 3% | Population Membrane Permeable-Phenotype (%) [9]: 4% | Population Mitochondria Different-Phenotype (%) [9]: 10% | Population Mitotic Cells (%) [9]: 62% | Population Normal (%) [9]: 96% | Population Pyknosed Nuclei (%) [9]: 7% | Population Tubulin-Different-Phenotype (%) [9]: 17% | Total Cell Count [9]: 291 | Population Apoptotic (%) [10]: 18% | Population Fragmented Nuclei (%) [10]: 6% | Population Healthy Nuclei (%) [10]: 85% | Population Hoechst High Intensity Objects (%) [10]: 4% | Population Membrane Permeable-Phenotype (%) [10]: 6% | Population Mitochondria Different-Phenotype (%) [10]: 13% | Population Mitotic Cells (%) [10]: 81% | Population Normal (%) [10]: 95% | Population Pyknosed Nuclei (%) [10]: 8% | Population Tubulin-Different-Phenotype (%) [10]: 28% | Total Cell Count [10]: 117 | Population Apoptotic (%) [11]: 31% | Population Fragmented Nuclei (%) [11]: 7% | Population Healthy Nuclei (%) [11]: 84% | Population Hoechst High Intensity Objects (%) [11]: 3% | Population Membrane Permeable-Phenotype (%) [11]: 2% | Population Mitochondria Different-Phenotype (%) [11]: 9% | Population Mitotic Cells (%) [11]: 68% | Population Normal (%) [11]: 96% | Population Pyknosed Nuclei (%) [11]: 8% | Total Cell Count [11]: 316 | Population Apoptotic (%) [12]: 11% | Population Fragmented Nuclei (%) [12]: 9% | Population Healthy Nuclei (%) [12]: 80% | Population Hoechst High Intensity Objects (%) [12]: 9% | Population Membrane Permeable-Phenotype (%) [12]: 4% | Population Mitochondria Different-Phenotype (%) [12]: 17% | Population Mitotic Cells (%) [12]: 88% | Population Normal (%) [12]: 90% | Population Pyknosed Nuclei (%) [12]: 10% | Population Tubulin-Different-Phenotype (%) [12]: 10% | Total Cell Count [12]: 133

From ChEMBL document CHEMBL4689842, “EUbOPEN Chemogenomics Library wave 1” (2021)
